# Results gathered from unrelated publications.
# Lines come from different studies, so protocols differ.
# Organism: Mycobacterium tuberculosis
# Effect on: microbial growth
Compound,technique,strain,time,MIC
Clc1cccc(CCOc2cc(-c3ccccn3)nc3ncnn23)c1,,H37RV,,> 100 µM
Nc1nc2[nH]c(=O)n(O)c(=O)c2s1,,,,> 100 µM
Cc1ccc(CCNc2cc(-c3nccs3)nc3nncn23)cc1,,H37RV,,32 µM
[H]/N=C(/N)N[C@H]1[C@H](O)[C@@H](O)[C@H](O[C@@H]2O[C@@H](C)[C@](O)(C=O)[C@H]2O[C@@H]2O[C@@H](CO)[C@H](O)[C@@H](O)[C@@H]2NC)[C@@H](N/C(N)=N\[H])[C@@H]1O,resazurin,H37RV,5 days,1 µg/mL
CCc1cc(=O)c2c(OCC(O)CN3CCCCC3)c3ccoc3c(OC)c2o1 (stereo not shown),resazurin,,21 days,32 µg/mL
COc1nc2ccc(Br)cc2cc1[C@@H](c1ccccc1)[C@@](O)(CCN(C)C)c1cccc2ccccc12,,H37RV,,0.31 µM
CO[C@H]1/C=C/O[C@@]2(C)Oc3c(C)c(O)c4c(O)c(c(/C=N/N5CCN(C)CC5)c(O)c4c3C2=O)NC(=O)/C(C)=C\C=C\[C@H](C)[C@H](O)[C@@H](C)[C@@H](O)[C@@H](C)[C@H](OC(C)=O)[C@@H]1C,resazurin,,21 days,64 µg/mL
CCOC(=O)c1c(-c2ccc(OC)cc2)oc2ccc(OCc3cn(Cc4ccccc4)nn3)c(CN3CCCCC3)c12,,CDC1551,,2.4 µM
CCc1nc2[nH]c(=O)n(O)c(=O)c2s1,,,,46.4 µM
CO[C@H]1/C=C/O[C@@]2(C)Oc3c(C)c(O)c4c(O)c(c(/C=N/N5CCN(C)CC5)c(O)c4c3C2=O)NC(=O)/C(C)=C\C=C\[C@H](C)[C@H](O)[C@@H](C)[C@@H](O)[C@@H](C)[C@H](OC(C)=O)[C@@H]1C,resazurin,H37RV,,0.152 µM
CCc1cc(=O)c2c(OCC(O)CNC(C)(C)C)c3ccoc3c(OC)c2o1 (stereo not shown),resazurin,H37RV,21 days,128 µg/mL
O=[N+]([O-])c1cn2c(n1)OC[C@@H](OCc1ccc(OC(F)(F)F)cc1)C2,,H37RV,,0.125 µg/mL
NC(=S)NN=Cc1ccc(OC(=O)CN2C(=O)CSC2=O)c(Br)c1,resazurin,H37RV,,9.27 µM
O=C(Cc1ccccc1)Nc1cc(-c2ccccn2)nc2nncn12,,H37RV,,2 µM
NNC(=O)c1ccncc1,resazurin,H37RV,,0.228 µM
O=c1[nH]c2nc(-c3cccnc3)sc2c(=O)n1O,,,,> 100 µM
COc1ccc(-c2oc3ccc(O)c(CN4CCCCC4)c3c2C(=O)NCc2cn(Cc3ccccc3)nn2)cc1,,CDC1551,,2 µM
Clc1ccc(CCNc2cc(-c3ccccn3)nc3nnc(C4CC4)n23)cc1,,H37RV,5 days,17 to 50 µM
CCc1cc(=O)c2c(O)c3ccoc3c(OC)c2o1,resazurin,,21 days,128 µg/mL
FC(F)(F)c1ccc(CCNc2cc(-c3ccccn3)nc3nnc(C4CC4)n23)cc1,,H37RV,,42 µM
CCc1cc(=O)c2c(OCC(O)CN3CCC(C)CC3)c3ccoc3c(OC)c2o1 (stereo not shown),resazurin,H37RV,21 days,32 µg/mL
Cc1ccc(-c2cc(NCCc3ccc(F)cc3)n3cnnc3n2)o1,,H37RV,,19 µM
CCc1cc(=O)c2c(OCC3CO3)c3ccoc3c(OC)c2o1 (stereo not shown),resazurin,,21 days,64 µg/mL
FC(F)Oc1ccc(CCNc2cc(-c3ccccn3)nc3nncn23)cc1,,H37RV,,1.1 µM
CO[C@H]1/C=C/O[C@@]2(C)Oc3c(C)c(O)c4c(O)c(c(/C=N/N5CCN(C6CCCC6)CC5)c(O)c4c3C2=O)NC(=O)/C(C)=C\C=C\[C@H](C)[C@H](O)[C@@H](C)[C@@H](O)[C@@H](C)[C@H](OC(C)=O)[C@@H]1C,resazurin,H37RV,7 days,0.2 µg/mL
